The subject of data set [1] is HEp-2. Briefly: Cytostatic activity against human HEp-2 cells assessed as poor cell staining at 0.8 to 4.0 uM measured after 3 days by CellTiter 96 aqueous one solution assay. To be noted: dose 0.8-4 µM, time 3.0 day. Format: functional, cell-based. A digest of the protocol:
(§1)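 Compound-treated HEp-2 cells (grown in DMEM with 8% fetal calf serum and 292 μg/mL L-glutamine) were examined by microscopy alongside the tetrazolium viability assay. Cytostatic effects were scored as poor cell proliferation, altered cell shape or poor cell staining.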

The subject of data set [2] is HEp-2. In words: Cytostatic activity against human HEp-2 cells assessed as poor cell staining at 20 uM measured after 3 days by CellTiter 96 aqueous one solution assay. Format: functional, cell-based. The note with it: time 3.0 day. A digest of the protocol: as §1
Data set [3] deals with HEp-2. In words: Cytotoxicity against human HEp-2 cells measured after 3 days by CellTiter 96 aqueous one solution assay (Rvb >100 microM). Format: functional. To be noted: HEp-2, 72 h, time 3 day.
The nature of data set [4]: Selectivity index, ratio of CC50 for human HEp-2 cells to IC50 for Human respiratory syncytial virus infected in human HEp-2 cells. Format: toxicity, cell-based. To be noted: read-out: Ratio CC50/IC50.
The subject of data set [5] is HEp-2. Briefly: Cytostatic activity against human HEp-2 cells assessed as poor cell staining at 4.0 to 100 uM measured after 3 days by CellTiter 96 aqueous one solution assay. The note with it: dose 4-100 µM, time 3.0 day. Format: functional, cell-based.
The test system of data set [6] is HEp-2. In words: Cytostatic activity against human HEp-2 cells assessed as poor cell staining at 4.0 uM measured after 3 days by CellTiter 96 aqueous one solution assay. Format: functional, cell-based. The note with it: time 3.0 day.
Data set [7] relates to HEp-2. In words: Cytostatic activity against human HEp-2 cells assessed as poor cell proliferation at 100 uM measured after 3 days by CellTiter 96 aqueous one solution assay. Format: functional, cell-based. The note with it: time 3.0 day. A digest of the protocol:
as §1

Data set [8] concerns HEp-2. Briefly: Cytostatic activity against human HEp-2 cells assessed as poor cell staining at 100 uM measured after 3 days by CellTiter 96 aqueous one solution assay. Format: functional, cell-based. To be noted: time 3.0 day.

Active and inactive are the calls of the source. No cut-off for these calls is given here. Where only a bound is given, the exact number is not on record here.

As for `COc1cc2c(cc1OC)[C@]1(O)C(=O)c3ccc4c(c3O[C@@H]1CO2)C=CC(C)(C)O4`, the outcome in data set [1] was Active.
`COc1ccc2c(=O)c(-c3cc4c(cc3OC)OCO4)coc2c1`: the outcome in data set [2] was Active.
For the compound `COc1cc2c(cc1-c1coc3cc(O)ccc3c1=O)OCO2` [CUNEATIN], the CC50 (as a rule, the concentration that lowers cell viability or growth by half) in data set [3] was over 100 µM.
With `COc1ccc2c(c1)O[C@@H]1COc3cc(OC)c(OC)cc3[C@]1(O)C2=O`, the outcome in data set [2] was Active.
The same measure, in the same setting: in the case of `COc1ccc2c(c1)O[C@@H]1COc3cc4c(cc3[C@]1(O)C2=O)OCO4` it was “Active”.
Take `CC(C)=CCOc1ccc(-c2coc3c4c(ccc3c2=O)OC(C)(C)C=C4)cc1`: the selectivity ratio in data set [4] was over 47.6. Moreover, the CC50 in data set [3] is over 100 µM. For the same compound, in data set [5], the outcome was Active.
As for `COc1cc2c(cc1OC)[C@@H]1C(=O)c3ccc4c(c3O[C@@H]1CO2)C=CC(C)(C)O4` [DEGUELIN], the result in data set [6] was Active. Besides, the selectivity ratio in data set [4] came out at 61.6.
For `CC1(C)C=Cc2c(ccc3c(=O)c(-c4ccc5c(c4)OCO5)coc23)O1`, the CC50 in data set [3] is over 100 µM.
In the case of `NC(=O)c1ncn([C@@H]2O[C@H](CO)[C@@H](O)[C@H]2O)n1` [RIBAVIRIN], the outcome in data set [7] was Active. Further, the CC50 in data set [3] is over 100 µM.
For the compound `CC(C)=CCOc1ccc(-c2coc3c4c(cc(O)c3c2=O)OC(C)(C)C=C4)cc1`, the outcome in data set [8] was Active. The CC50 in data set [3] was over 100 µM.
As to `COc1ccc2c(c1)O[C@@H]1COc3cc4c(cc3[C@@H]1C2=O)OCO4`, the CC50 in data set [3] was over 100 µM.
In turn, `COc1c(O[C@@H]2O[C@H](CO[C@H]3O[C@H](C)[C@@H](O)[C@H](O)[C@@H]3O)[C@@H](O[C@@H]3O[C@H](CO[C@H]4O[C@H](C)[C@@H](O)[C@H](O)[C@@H]4O)[C@@H](O)[C@H](O)[C@H]3O)[C@H](O)[C@H]2O)cc2c(=O)c(-c3ccc4c(c3)OCO4)coc2c1OC` returned a CC50 in data set [3] of over 100 µM.
Still for that read-out and setting: then `COc1cc2c(cc1OC)C(=O)[C@@]1(O)c3cc4c(cc3OC[C@H]1O2)OCO4`, with over 100 µM.
`COc1cc2c(cc1-c1coc3c4c(c(OC)cc3c1=O)OC(C)(C)C=C4)OCO2` [ICHTHYNONE] yielded a CC50 in data set [3] of 91 µM. Besides, the result in data set [2] was Active.
Turning to `COc1ccc2c(=O)c(-c3cc(OC)c4c(c3OC)OCO4)coc2c1`, the CC50 in data set [3] was over 100 µM.
Still for that read-out and setting: then `COc1ccc2c(c1)O[C@@H]1COc3c(cc(OC)c4c3OCO4)[C@@H]1C2=O`, with over 100 µM.

Source of the values: ChEMBL document CHEMBL5385953, “Antiviral Rotenoids and Isoflavones Isolated from Millettia oblata ssp. teitensis” (J Nat Prod, 2024).
